Source: publication PMC6997517 (EBioMedicine, 2020)

Experiments:
[1] = system: mice with IMQ-induced psoriasis-like disease; assay: Imiquimod; format: in vivo, mouse (C57BL/6)
Method in brief: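 C57BL/6 mice (6–7 weeks, specific-pathogen-free) given 62·5 mg of 5% imiquimod cream topically for 5 consecutive days; controls left untreated. Test compound (10 or 50 nmol/g) or PBS given daily, and methotrexate (10 μg/g) as reference, all starting 1 day before the cream. Mice killed after 5 days. Back-skin severity scored on a PASI-based scale.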

[2] = system: mice with IMQ-induced psoriasis-like disease; assay: Histology and immunohistochemistry of back skin, psoriasis model; format: in vivo, mouse (C57BL/6)
Method in brief: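 Back-skin lesions from imiquimod-treated C57BL/6 mice fixed in 4% paraformaldehyde, paraffin-embedded and sectioned at 7 μm. H&E staining used for epidermal/dermal thickness, measured by microscopy. Immunohistochemistry done with HRP/DAB detection using primary antibodies to CD68, CD4 and IL-17.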

RAW264.7 cells = assay: MTT cell viability, RAW264.7 cells; format: cell-based, murine; conditions: 50 μM
Method in brief: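 MTT colourimetric viability assay. HEK-Blue hTLR4 cells (high-glucose DMEM, 10% FBS, normocin) seeded at 5 × 10^4/well. RAW264.7 cells seeded at 2 × 10^5/well. Both grown overnight before exposure to test compound.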

[3] = system: lupus-prone mice (MRL/lpr); assay: SLE model, MRL/lpr mice; format: in vivo, mouse (MRL/lpr); conditions: 10 nmol/g i.p. daily, 20 days
CIA mice = assay: Collagen-induced arthritis; format: in vivo, mouse (DBA/1 J)
Method in brief: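 Male DBA/1J mice (6–7 weeks, 20–23 g) immunised at tail base with 100 μg chicken type II collagen in an equal volume of complete Freund's adjuvant (day 0), boosted day 20. Groups of n = 7. Test compound (2·5 or 10 nmol/g) or methotrexate (2 mg/kg) in saline given i.p. once daily from day 22. Body weight, paw volume and arthritis index tracked. […] (maximum 16), twice weekly.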

TLR7/8 = assay: TNF-α secretion, R848; format: cell-based, murine; conditions: TIP3 at 50 μM
Method in brief: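 RAW264.7 cells seeded at 2 × 10^5/well (96-well) or 5 × 10^5/well (24-well), grown overnight, then treated with test compound. Stimulus: poly(I:C), CpG-ODN (15), FSL-1 (16) or R848 (17). Supernatant cytokines read after 24 h by mouse ELISA kits (IFN-β, IL-6, TNF-α). Cells kept at 37 °C, 5% CO2.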

TLR4 [4] = assay: Quantitative RT-PCR, LPS-stimulated RAW264.7 cells; format: cell-based, murine; conditions: TIP3 50 μM 1 h before LPS 100 ng/ml, 3 h; normalized to β-actin
Method in brief: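 Total RNA isolated with TRIzol and reverse-transcribed to cDNA. qPCR run with SYBR Green and gene-specific primers (reference genes β-actin and Gapdh). Relative expression calculated by the ΔΔCt method.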

TLR4 [5] = assay: NO secretion assay, LPS-stimulated RAW264.7 cells; format: cell-based, murine; conditions: absorbance at 550 nm
Method in brief: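 RAW264.7 cells seeded at 2 × 10^5/well in 96-well format and grown overnight. After treatment with test compound and LPS, nitric oxide in the culture medium was quantified with a colourimetric NO detection kit.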

[6] = system: TLR4 (HEK-Blue™ hTLR4 cells); assay: SEAP activity assay; format: cell-based, human; conditions: LPS-stimulated; absorbance at 620 nm; n ≥ 3
Method in brief: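 Seeded at 2 × 10^5/well (24-well) and grown overnight, then treated with a range of test-compound concentrations with or without LPS. Supernatants heat-treated at 65 °C for 10 min. SEAP (NF-κB reporter) detected with HEK-Blue detection medium.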

IL-1 receptor (IL-1R) = assay: IL-8 secretion, IL-1β-activated THP-1 cells; format: cell-based, human; conditions: THP-1 activated with IL-1β
TLR4 [7] = assay: Cytokine ELISA, LPS-stimulated THP-1-derived macrophages; format: cell-based, human
Method in brief: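 THP-1 cells grown in RPMI 1640 with 10% FBS and differentiated to macrophages with 80 nM PMA for 24 h. Seeded at 2 × 10^5/well (96-well) or 5 × 10^5/well (24-well) and grown overnight. After 24 h of treatment with test compound and LPS, secreted IL-6 and TNF-α in supernatants were quantified by ELISA.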

hMNCs = assay: Cell viability, hMNCs; format: cell-based, human
TLR4 [8] = assay: Cytokine ELISA, LPS-stimulated mBMDMs; format: cell-based, mouse; conditions: TIP3 1 h, then LPS 24 h
Method in brief: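 Bone marrow flushed from femurs and tibiae of 6–7-week-old C57BL/6J mice, then differentiated with M-CSF (25 ng/ml) for 3–4 days. Cells harvested with trypsin-EDTA and replated; experiments run after 24 h. Cells pretreated with test compound for 1 h, then co-treated with LPS for 24 h. Secreted IL-6 and TNF-α measured by mouse ELISA kits.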

TLR4 [9] = assay: Western blot, LPS-stimulated RAW264.7 cells; format: cell-based, murine
Method in brief: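 Total protein extracted with M-PER reagent and quantified by BCA. Membranes incubated with primary antibodies overnight at 4 °C, washed in PBS/0·1% Tween 20, then HRP-conjugated secondary (1:1000) for 2 h. Bands detected by enhanced chemiluminescence, with β-actin as loading reference.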

[10] = TIP3 10 and 50 nmol/g, H&E, five skin samples per group
[11] = PAP-TIP3 10 nmol/g, treatment started from day 35

For DYDVCVCH [TIP3], which “effect relative to MTX” value ([1]; TIP3 10 nmol/g vs MTX 10 μg/g) is on record?
The value was “relatively weaker effect than did the MTX-treated group”.

What about the spleen weight ([1]; TIP3 50 nmol/g i.p.) of the same sequence?
Its spleen weight is “significantly decreasing the spleen weight (almost to the weight of normal murine spleen)”.

And the body weight ([1]; TIP3 50 nmol/g i.p., vs MTX and TIP3 10 nmol/g)?
Its body weight is “underwent a weight loss as compared to the MTX- and TIP3 (10 nmol/g)-treated groups”.

And the “inflammation severity of back skin” value ([1]; TIP3 10 or 50 nmol/g daily)?
The value was “reversal of inflammation severity”.

What about the PASI score ([1]; TIP3 10 or 50 nmol/g i.p.) of the same sequence?
Its PASI score is “did not significantly reduce the PASI score starting from day 2”.

And the splenomegaly ([1]; TIP3 10 or 50 nmol/g i.p.)?
Its splenomegaly is “remarkably prevented splenomegaly in a dose-dependent manner”.

What about the “thickness of the dermis” value [2, 10] of the same sequence?
Its value is “noticeably attenuated thickness of the epidermis (yellow arrowheads) and dermis”.

What about the “thickness of the epidermis” value [2, 10] of the same sequence?
Its value is “noticeably attenuated thickness of the epidermis”.

And the “overexpression of CD4 in skin” value ([2]; immunohistochemistry)?
Its value is “effectively attenuated the overexpression of CD68, CD4”.

What about the “overexpression of CD68 in skin” value ([2]; immunohistochemistry) of the same sequence?
Its value is “effectively attenuated the overexpression of CD68”.

And the “overexpression of IL-17 in skin” value ([2]; immunohistochemistry)?
Its value is “effectively attenuated the overexpression of CD68, CD4, and IL-17”.

What about the “cell viability / toxicity” value (RAW264.7 cells) of the same sequence?
The value was “did not have any toxic effects”.

What about the “complement C4” value [3] of the same sequence?
Its value is “the levels of complement components C4 and C3 were recovered”.

What about the dsDNA autoantibodies ([3]; ELISA) of the same sequence?
The dsDNA autoantibodies was “remained low”.

And the “serum C3 complement” value ([3]; ELISA)?
Its value is “found to recover”.

And the urine albumin ([3]; ELISA)?
The urine albumin was “reduced by TIP3 treatment”.

What about the “lymphoid expansion and spleen volume” value ([3]; vs vehicle) of the same sequence?
The value was “reducing the lymphoid expansion and the spleen volume”.

What about the “arthritis index, postarthritis phase treatment” value (CIA mice; [11]) of the same sequence?
The value was “significantly inhibited when compared with the CIA mice”.

And the “body weight, postarthritis phase treatment” value (CIA mice; [11])?
The value was “did not observe any significant change in body weight”.

What about the “paw volume, postarthritis phase treatment” value (CIA mice; [11]) of the same sequence?
Its value is “significantly inhibited when compared with the CIA mice”.

What about the “loss of body weight” value (CIA mice; TIP3 10 nmol/g or MTX 2 mg/kg, i.p. daily from day 22) of the same sequence?
The value was “not observed”.

And the arthritis index (CIA mice; TIP3 10 nmol/g or MTX 2 mg/kg, i.p. daily from day 22, maximal score 16)?
Its arthritis index is “significantly decreased”.

And the “relative paw volume (large paw volume)” value (CIA mice; TIP3 10 nmol/g or MTX 2 mg/kg, i.p. daily from day 22, plethysmometer)?
Its value is “TIP3 (10 nmol/g)- and MTX-injected mice did not”.

What about the “induction of RA (arthritic symptoms)” value (CIA mice; i.p. once a day from day 22, vs CIA mice) of the same sequence?
Its value is “significantly attenuated”.

What about the “TNF-α secretion mediated by TLR7, TLR8” value (TLR7/8) of the same sequence?
The value was “somewhat weak inhibition”.

And the “Cxcl-10 mRNA expression” value (TLR4 [4])?
The value was “significantly inhibited the mRNA expression”.

What about the “Ifn-β mRNA expression” value (TLR4 [4]) of the same sequence?
The value was “significantly inhibited the mRNA expression”.

And the “Il-1β mRNA expression” value (TLR4 [4])?
Its value is “significantly inhibited the mRNA expression”.

And the “Il-6 mRNA expression” value (TLR4 [4])?
The value was “significantly inhibited the mRNA expression”.

What about the “Tnf-α mRNA expression” value (TLR4 [4]) of the same sequence?
Its value is “significantly inhibited the mRNA expression”.

What about the “LPS-induced extracellular NO secretion” value (TLR4 [5]) of the same sequence?
The value was “represses the LPS-induced extracellular secretion of NO”.

And the “inhibition of LPS-induced SEAP activity (NF-κB)” value [6]?
Its value is “hampered the LPS-induced SEAP activity in a dose-dependent manner”.

What about the IL-8 secretion (IL-1 receptor (IL-1R)) of the same sequence?
Its IL-8 secretion is “did not hinder the secretion of IL-8”.

And the IL-6 secretion (TLR4 [7])?
The IL-6 secretion was “significant dose-dependent inhibitory effect”.

What about the TNF-α secretion (TLR4 [7]) of the same sequence?
Its TNF-α secretion is “significant dose-dependent inhibitory effect”.

What about the cell viability (hMNCs) of the same sequence?
The cell viability was “substantial reproducible outcomes were observed in terms of cell viability”.

What about the “TLR4-mediated IL-6 secretion” value (TLR4 [8]) of the same sequence?
The value was “suppressed the TLR4-mediated secretion of IL-6”.

What about the “TLR4-mediated TNF-α secretion” value (TLR4 [8]) of the same sequence?
The value was “suppressed the TLR4-mediated secretion of IL-6 and TNF-α”.

What about the ATF3 expression (TLR4 [9]) of the same sequence?
The ATF3 expression was “hindered the LPS-induced expression of activating transcription factor 3 (ATF3)”.

And the COX2 expression (TLR4 [9])?
Its COX2 expression is “represses the LPS-induced extracellular secretion of NO and the expression of iNOS and COX2 in a dose-dependent manner”.

And the Iκ-Bα degradation (TLR4 [9])?
The Iκ-Bα degradation was “inhibiting Iκ-Bα degradation”.

And the iNOS expression (TLR4 [9])?
Its iNOS expression is “represses the LPS-induced extracellular secretion of NO and the expression of iNOS and COX2 in a dose-dependent manner”.

What about the “phosphorylation of ERK” value (TLR4 [9]) of the same sequence?
The value was “inhibiting the phosphorylation of c-Jun N-terminal kinase (JNK), p38 MAPK, extracellular signal–regulated kinase (ERK)”.

And the “phosphorylation of IRF3 (p-IRF3)” value (TLR4 [9])?
The value was “inhibiting Iκ-Bα degradation, and phosphorylation of the p65 subunit of NF-κB, and IRF3”.

And the “phosphorylation of JNK” value (TLR4 [9])?
Its value is “inhibiting the phosphorylation of c-Jun N-terminal kinase (JNK)”.

What about the “phosphorylation of p38” value (TLR4 [9]) of the same sequence?
Its value is “inhibiting the phosphorylation of c-Jun N-terminal kinase (JNK), p38 MAPK”.

What about the “phosphorylation of p65 subunit of NF-κB (p-p65)” value (TLR4 [9]) of the same sequence?
The value was “inhibiting Iκ-Bα degradation, and phosphorylation of the p65 subunit of NF-κB”.
